This note sets out measurements from ChEMBL document CHEMBL1629503, “Novel conformationally restricted triazole derivatives with potent antifungal activity” (2010).

Common to all, as to assay type: functional
The test system of one experiment is Cryptococcus neoformans. Briefly: Antifungal activity against Cryptococcus neoformans after 72 hrs by serial dilution method. The essentials:
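Yeast MIC by NCCLS serial microdilution in RPMI 1640 with 0.165 M MOPS, using an ATCC strain or clinical isolate. Test agents came from DMSO stocks diluted in medium. Incubation was at 35 °C with the read at 72 h. MIC80 is the lowest concentration at which turbidity was […] of drug-free control growth.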

Another experiment relates to Candida parapsilosis. In words: Antifungal activity against Candida parapsilosis after 24 hrs by serial dilution method. Particulars: Lodderomyces parapsilosis. The essentials:
(§1)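 Broth microdilution MIC per NCCLS recommendations in 96-well plates, using RPMI 1640 buffered with 0.165 M MOPS. Strains were ATCC or clinical isolates. Compounds were dissolved in DMSO and serially diluted in medium. Yeasts were incubated at 35 °C and growth was read at 24 h. MIC80 is the lowest concentration giving […] of control growth (turbidity).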

In the next experiment the test system is Aspergillus fumigatus. Briefly: Antifungal activity against Aspergillus fumigatus after 7 days by serial dilution method. Particulars: 168 h. Summed up: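 Mould susceptibility by NCCLS serial dilution in 96-well plates, using MOPS-buffered (0.165 M) RPMI 1640 medium. Compounds were dissolved in DMSO and serially diluted in medium. Isolates were from ATCC or clinical sources. The endpoint MIC80 is the lowest concentration giving turbidity […] of control growth.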

For another experiment, the system named is Candida tropicalis. In words: Antifungal activity against Candida tropicalis after 24 hrs by serial dilution method. Summed up:
as §1

A further experiment deals with Trichophyton rubrum. In words: Antifungal activity against Trichophyton rubrum after 7 days by serial dilution method. Particulars: 168 h. Summed up: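 Dermatophyte MIC by NCCLS-based serial dilution in 96-well plates, in RPMI 1640 buffered with 0.165 M MOPS. Compounds were dissolved in DMSO and diluted in growth medium. Incubation was at 28 °C. Strain was ATCC or clinical isolate. MIC80 is the lowest concentration reducing turbidity to […] of growth control.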

Another experiment concerns Candida albicans. In words: Antifungal activity against Candida albicans after 24 hrs by serial dilution method. Summed up: as §1
In a further experiment the test system is Kluyveromyces marxianus. Briefly: Antifungal activity against Candida kefyr after 24 hrs by serial dilution method. Summed up:
as §1

Converted amounts (≈) assume the structure as drawn.

With `CN(CC(O)(Cn1cncn1)c1ccc(F)cc1F)C1CCN(Cc2ccc(Cl)c(Cl)c2)CC1` (stereo not given), the MIC80 (usually an inhibitory concentration at the 80% level, which refers to growth in some studies and to a panel of isolates in others) against Cryptococcus neoformans is 0.25 µg/mL (≈ 0.49 µM); against Candida parapsilosis, 0.0625 µg/mL (≈ 0.122 µM); with Aspergillus fumigatus, 4 µg/mL (≈ 7.84 µM); in the experiment with Candida tropicalis it was 0.0625 µg/mL (≈ 0.122 µM); against Trichophyton rubrum it was 0.25 µg/mL (≈ 0.49 µM); in the experiment with Candida albicans, 0.0625 µg/mL (≈ 0.122 µM). Also, the MIC80 in the experiment with Kluyveromyces marxianus is 0.25 µg/mL (≈ 0.49 µM).

Take `CN(CC(O)(Cn1cncn1)c1ccc(F)cc1F)C1CCN(Cc2ccccc2)CC1` (stereo not given): the MIC80 with Cryptococcus neoformans stood at 1 µg/mL (≈ 2.26 µM); against Candida parapsilosis, 0.25 µg/mL (≈ 0.566 µM); in the experiment on Aspergillus fumigatus, 64 µg/mL (≈ 145 µM); in the experiment with Candida tropicalis, 1 µg/mL (≈ 2.26 µM); against Trichophyton rubrum, 1 µg/mL (≈ 2.26 µM); with Candida albicans, 0.25 µg/mL (≈ 0.566 µM). The molecule also came in with an MIC80 against Kluyveromyces marxianus of 1 µg/mL (≈ 2.26 µM).

For the molecule `CN(CC(O)(Cn1cncn1)c1ccc(F)cc1F)C1CCN(Cc2ccc([N+](=O)[O-])cc2)CC1` (stereo not given), the MIC80 stood at 0.25 µg/mL (≈ 0.514 µM) in the experiment with Cryptococcus neoformans; 0.0625 µg/mL (≈ 0.128 µM) against Candida parapsilosis; 4 µg/mL (≈ 8.22 µM) with Aspergillus fumigatus; 0.25 µg/mL (≈ 0.514 µM) with Candida tropicalis; 0.25 µg/mL (≈ 0.514 µM) in the experiment on Trichophyton rubrum; 0.0625 µg/mL (≈ 0.128 µM) in the experiment with Candida albicans. In addition, the MIC80 against Kluyveromyces marxianus is 1 µg/mL (≈ 2.06 µM).

For `CN(CC(O)(Cn1cncn1)c1ccc(F)cc1F)C1CCN(Cc2ccc(Br)cc2)CC1` (stereo not given), the MIC80 against Cryptococcus neoformans came to 0.25 µg/mL (≈ 0.48 µM); with Candida parapsilosis it was 0.0625 µg/mL (≈ 0.12 µM); in the experiment on Aspergillus fumigatus, 4 µg/mL (≈ 7.69 µM); against Candida tropicalis, 0.25 µg/mL (≈ 0.48 µM); with Trichophyton rubrum it was 0.25 µg/mL (≈ 0.48 µM); against Candida albicans, 0.0625 µg/mL (≈ 0.12 µM). In the experiment with Kluyveromyces marxianus, the MIC80 was found to be 1 µg/mL (≈ 1.92 µM).

Consider `CN(CC(O)(Cn1cncn1)c1ccc(F)cc1F)C1CCN(Cc2ccccc2Cl)CC1` (stereo not given), for which the MIC80 with Cryptococcus neoformans worked out at 0.25 µg/mL (≈ 0.525 µM); against Candida parapsilosis it was 0.0625 µg/mL (≈ 0.131 µM); in the experiment on Aspergillus fumigatus, 4 µg/mL (≈ 8.4 µM); in the experiment on Candida tropicalis, 0.25 µg/mL (≈ 0.525 µM); in the experiment with Trichophyton rubrum, 1 µg/mL (≈ 2.1 µM); against Candida albicans, 0.25 µg/mL (≈ 0.525 µM). The same molecule came in with an MIC80 against Kluyveromyces marxianus of 1 µg/mL (≈ 2.1 µM).

With `CN(CC(O)(Cn1cncn1)c1ccc(F)cc1F)C1CCN(Cc2ccc(Cl)cc2Cl)CC1` (stereo not given), the MIC80 in the experiment with Cryptococcus neoformans came out at 0.25 µg/mL (≈ 0.49 µM); in the experiment on Candida parapsilosis it was 0.0625 µg/mL (≈ 0.122 µM); in the experiment with Aspergillus fumigatus, 4 µg/mL (≈ 7.84 µM); in the experiment on Candida tropicalis, 0.0625 µg/mL (≈ 0.122 µM); with Trichophyton rubrum, 0.25 µg/mL (≈ 0.49 µM); with Candida albicans, 0.0625 µg/mL (≈ 0.122 µM). This molecule also displayed an MIC80 with Kluyveromyces marxianus of 0.25 µg/mL (≈ 0.49 µM).

Turning to `CN(CC(O)(Cn1cncn1)c1ccc(F)cc1F)C1CCN(Cc2cccc(Cl)c2)CC1` (stereo not given), the MIC80 in the experiment with Cryptococcus neoformans is 0.0625 µg/mL (≈ 0.131 µM); against Candida parapsilosis, 0.0625 µg/mL (≈ 0.131 µM); in the experiment with Aspergillus fumigatus it was 1 µg/mL (≈ 2.1 µM); against Candida tropicalis it was 0.25 µg/mL (≈ 0.525 µM); against Trichophyton rubrum it was 0.25 µg/mL (≈ 0.525 µM); in the experiment on Candida albicans it was 0.0625 µg/mL (≈ 0.131 µM). Besides, the MIC80 against Kluyveromyces marxianus came out at 1 µg/mL (≈ 2.1 µM).

Take `CN(CC(O)(Cn1cncn1)c1ccc(F)cc1F)C1CCN(Cc2ccc(C#N)cc2)CC1` (stereo not given): the MIC80 in the experiment with Cryptococcus neoformans stood at 0.0625 µg/mL (≈ 0.134 µM); in the experiment with Candida parapsilosis, 0.25 µg/mL (≈ 0.536 µM); against Aspergillus fumigatus, 1 µg/mL (≈ 2.14 µM); in the experiment on Candida tropicalis, 0.25 µg/mL (≈ 0.536 µM); in the experiment on Trichophyton rubrum, 0.0625 µg/mL (≈ 0.134 µM); against Candida albicans, 0.0625 µg/mL (≈ 0.134 µM). Moreover, the MIC80 against Kluyveromyces marxianus was 0.0625 µg/mL (≈ 0.134 µM).

For the molecule `CN(CC(O)(Cn1cncn1)c1ccc(F)cc1F)C1CCN(Cc2cccc(Br)c2)CC1` (stereo not given), the MIC80 amounted to 0.25 µg/mL (≈ 0.48 µM) against Cryptococcus neoformans; 0.0625 µg/mL (≈ 0.12 µM) in the experiment on Candida parapsilosis; 1 µg/mL (≈ 1.92 µM) with Aspergillus fumigatus; 0.0625 µg/mL (≈ 0.12 µM) against Candida tropicalis; 0.25 µg/mL (≈ 0.48 µM) against Trichophyton rubrum; 0.0625 µg/mL (≈ 0.12 µM) with Candida albicans. The same molecule gave an MIC80 in the experiment on Kluyveromyces marxianus of 0.25 µg/mL (≈ 0.48 µM).

On to `CN(CC(O)(Cn1cncn1)c1ccc(F)cc1F)C1CCN(Cc2ccccc2F)CC1` (stereo not given), for which the MIC80 in the experiment with Cryptococcus neoformans worked out at 0.25 µg/mL (≈ 0.544 µM); against Candida parapsilosis it was 0.25 µg/mL (≈ 0.544 µM); against Aspergillus fumigatus, 16 µg/mL (≈ 34.8 µM); in the experiment with Candida tropicalis, 0.25 µg/mL (≈ 0.544 µM); in the experiment with Trichophyton rubrum, 1 µg/mL (≈ 2.18 µM); in the experiment on Candida albicans, 0.25 µg/mL (≈ 0.544 µM). This molecule also had an MIC80 in the experiment on Kluyveromyces marxianus of 0.25 µg/mL (≈ 0.544 µM).

Consider `CN(CC(O)(Cn1cncn1)c1ccc(F)cc1F)C1CCN(Cc2ccc(F)cc2)CC1` (stereo not given), for which the MIC80 in the experiment with Cryptococcus neoformans stood at 0.25 µg/mL (≈ 0.544 µM); in the experiment on Candida parapsilosis, 0.25 µg/mL (≈ 0.544 µM); in the experiment with Aspergillus fumigatus, 16 µg/mL (≈ 34.8 µM); with Candida tropicalis it was 0.25 µg/mL (≈ 0.544 µM); with Trichophyton rubrum, 1 µg/mL (≈ 2.18 µM); in the experiment with Candida albicans it was 0.25 µg/mL (≈ 0.544 µM). The same molecule had an MIC80 against Kluyveromyces marxianus of 0.25 µg/mL (≈ 0.544 µM).

With `COc1cccc(CN2CCC(N(C)CC(O)(Cn3cncn3)c3ccc(F)cc3F)CC2)c1` (stereo not given), the MIC80 in the experiment on Cryptococcus neoformans was 0.25 µg/mL (≈ 0.53 µM); with Candida parapsilosis, 0.25 µg/mL (≈ 0.53 µM); against Aspergillus fumigatus it was 64 µg/mL (≈ 136 µM); against Candida tropicalis, 0.25 µg/mL (≈ 0.53 µM); in the experiment on Trichophyton rubrum it was 1 µg/mL (≈ 2.12 µM); with Candida albicans, 0.25 µg/mL (≈ 0.53 µM). For the same molecule, the MIC80 in the experiment with Kluyveromyces marxianus came out at 0.25 µg/mL (≈ 0.53 µM).

For `Cc1ccccc1CN1CCC(N(C)CC(O)(Cn2cncn2)c2ccc(F)cc2F)CC1` (stereo not given), the MIC80 with Cryptococcus neoformans was determined as 0.25 µg/mL (≈ 0.549 µM); in the experiment on Candida parapsilosis, 0.25 µg/mL (≈ 0.549 µM); in the experiment with Aspergillus fumigatus, 64 µg/mL (≈ 140 µM); in the experiment on Candida tropicalis, 0.25 µg/mL (≈ 0.549 µM); against Trichophyton rubrum, 1 µg/mL (≈ 2.2 µM); in the experiment with Candida albicans, 0.0625 µg/mL (≈ 0.137 µM). In the experiment with Kluyveromyces marxianus, the MIC80 is 0.25 µg/mL (≈ 0.549 µM).

For the molecule `CC(C)c1ccc(CN2CCC(N(C)CC(O)(Cn3cncn3)c3ccc(F)cc3F)CC2)cc1` (stereo not given), the MIC80 in the experiment on Cryptococcus neoformans stood at 0.25 µg/mL (≈ 0.517 µM); in the experiment with Candida parapsilosis, 0.25 µg/mL (≈ 0.517 µM); against Aspergillus fumigatus it was 16 µg/mL (≈ 33.1 µM); with Candida tropicalis it was 0.25 µg/mL (≈ 0.517 µM); with Trichophyton rubrum, 0.25 µg/mL (≈ 0.517 µM); against Candida albicans, 0.0156 µg/mL (≈ 0.0323 µM). For the same molecule, in the experiment with Kluyveromyces marxianus, the MIC80 was 0.25 µg/mL (≈ 0.517 µM).

As to `OC(Cn1cncn1)(Cn1cncn1)c1ccc(F)cc1F` [FLUCONAZOLE], the MIC80 in the experiment on Cryptococcus neoformans was 0.0625 µg/mL (≈ 0.204 µM); against Candida parapsilosis, 0.25 µg/mL (≈ 0.816 µM); in the experiment with Aspergillus fumigatus, over 64 µg/mL; with Candida tropicalis, 1 µg/mL (≈ 3.27 µM); in the experiment on Trichophyton rubrum, 1 µg/mL (≈ 3.27 µM); with Candida albicans it was 0.25 µg/mL (≈ 0.816 µM). In the experiment with Kluyveromyces marxianus, this molecule had an MIC80 of 1 µg/mL (≈ 3.27 µM).
